In ChEMBL document CHEMBL4406859, “Antitumor and antiviral activities of 4-substituted 1,2,3-triazolyl-2,3-dibenzyl-L-ascorbic acid derivatives” (Eur J Med Chem, 2019):
Calls of active or inactive are those of the source. The rule behind the calls is not given here.

Key:
[1] = test system: A549; test: Antiproliferative activity against human A549 cells assessed as reduction in cell viability incubated for 72 hrs by MTT assay; format: functional, cell-based; conditions: A549, 72 h
Summary of the method: (§1)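 Cells (ATCC) grown in DMEM with 10 FBS, penicillin/streptomycin, 2 mM glutamine, 37 °C, 5 CO2. 5000 cells/well seeded; after 24 h, freshly prepared dilutions at five concentrations (0.01–100 μM) added for 72 h. MTT read-out; absorbance converted to percentage growth by NIH formulas. Two experiments in quadruplicate; IC50 by linear regression.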

[2] = test system: CFPAC-1; test: Antiproliferative activity against human CFPAC-1 cells assessed as reduction in cell viability incubated for 72 hrs by MTT assay; format: functional, cell-based; conditions: Homo sapiens, CFPAC-1, 72 h; read-out: IC50; summary of the method: as §1
[3] = test system: HCT-116; test: Antiproliferative activity against human HCT116cells assessed as reduction in cell viability incubated for 72 hrs by MTT assay; format: functional, cell-based; conditions: HCT-116, 72 h; summary of the method: as §1
[4] = test system: HeLa; test: Antiproliferative activity against human HeLa cells assessed as reduction in cell viability incubated for 72 hrs by MTT assay; format: functional, cell-based; summary of the method: as §1
[5] = test system: HepG2; test: Antiproliferative activity against human HepG2 cells assessed as reduction in cell viability incubated for 72 hrs by MTT assay; format: functional, cell-based; conditions: HepG2, 72 h; summary of the method: as §1
[6] = test system: MCF7; test: Antiproliferative activity against human MCF7 cells assessed as reduction in cell viability incubated for 72 hrs by MTT assay; format: functional, cell-based; conditions: MCF7, 72 h; summary of the method: as §1
[7] = test system: SW-620; test: Antiproliferative activity against human SW620 cells assessed as reduction in cell viability incubated for 72 hrs by MTT assay; format: functional, cell-based; conditions: SW-620, 72 h; summary of the method: as §1
[8] = test system: HFF; test: Cytotoxicity against human HFF cells assessed as reduction in cell viability incubated for 72 hrs by MTT assay; format: cell-based; summary of the method: as §1
[9] = test system: MCF7; test: Induction of apoptosis in human MCF7 cells assessed as early apoptotic cells at 2 times of cytotoxic IC50 incubated for 24 hrs by annexin V staining based inverted phase contrast fluorescence microscopy (reference value: 0 %); format: functional
[10] = test system: MCF7; test: Induction of apoptosis in human MCF7 cells assessed as late apoptotic cells at 2 times of cytotoxic IC50 incubated for 24 hrs by annexin V staining based inverted phase contrast fluorescence microscopy (reference value: […]); format: functional
[11] = test system: MCF7; test: Induction of apoptosis in human MCF7 cells assessed as necrotic cells at 2 times of cytotoxic IC50 incubated for 24 hrs by annexin V staining based inverted phase contrast fluorescence microscopy (reference value: 0 %); format: functional
[12] = test system: MCF7; test: Induction of apoptosis in human MCF7 cells assessed as early apoptotic cells at 2 times of cytotoxic IC50 incubated for 48 hrs by annexin V staining based inverted phase contrast fluorescence microscopy (reference value: 0 %); format: functional
[13] = test system: MCF7; test: Induction of apoptosis in human MCF7 cells assessed as late apoptotic cells at 2 times of cytotoxic IC50 incubated for 48 hrs by annexin V staining based inverted phase contrast fluorescence microscopy (reference value: 10.60 %); format: functional
[14] = test system: MCF7; test: Induction of apoptosis in human MCF7 cells assessed as necrotic cells at 2 times of cytotoxic IC50 incubated for 24 hrs by annexin V staining based inverted phase contrast fluorescence microscopy (reference value: 0.84 %); format: functional
[15] = test system: MCF7; test: Upregulation of HIF1alpha in human MCF7 cells at cytotoxic IC50 incubated for 24 and 48 hrs by Western blot analysis; format: functional, cell-based
[16] = test system: MCF7; test: Downregulation of NOS2 in human MCF7 cells at cytotoxic IC50 incubated for 24 and 48 hrs by Western blot analysis; format: functional, cell-based
[17] = test system: Cytomegalovirus; test: Antiviral activity against Cytomegalovirus AD169 infected in human HELF cells assessed as reduction in virus-induced cytopathogenicity incubated for 7 days by Giemsa staining based microscopic analysis; format: functional, organism-based; conditions: Human betaherpesvirus 5, AD169, HELF, 168 h
Summary of the method: (§2)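 Confluent HEL fibroblasts infected with CMV (Davis or AD-169) at 100 PFU/well for 2 h. Residual virus removed, then medium with graded compound concentrations added (duplicate). Incubated 7 days at 37 °C. Cytopathogenicity scored microscopically after ethanol fixation and Giemsa staining. EC50 read from plots of % cytopathogenicity versus concentration.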

[18] = test system: Cytomegalovirus; test: Antiviral activity against Cytomegalovirus Davis infected in human HELF cells assessed as reduction in virus-induced cytopathogenicity incubated for 7 days by Giemsa staining based microscopic analysis; format: functional, organism-based; conditions: Human betaherpesvirus 5, Davis, 168 h; summary of the method: as §2
[19] = test system: Human alphaherpesvirus 3; test: Antiviral activity against thymidine kinase deficient Varicella zoster virus infected in human HELF cells assessed as reduction in virus-induced cytopathogenicity incubated for 7 days by Giemsa staining based microscopic analysis; format: functional, organism-based; conditions: Human alphaherpesvirus 3, HELF, 168 h
[20] = test system: Human alphaherpesvirus 3; test: Antiviral activity against thymidine kinase positive Varicella zoster virus infected in human HELF cells assessed as reduction in virus-induced cytopathogenicity incubated for 7 days by Giemsa staining based microscopic analysis; format: functional, organism-based; conditions: Human alphaherpesvirus 3, HELF, 168 h
[21] = Cytotoxicity against human HELF cells assessed as minimum cytotoxic concentration by observing alteration in cell morphology incubated for 3 days by microscopic analysis; format: cell-based; conditions: HELF cells
Summary of the method: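 Read-out is the minimum cytotoxic concentration (MCC): the lowest compound concentration giving a microscopically detectable change in cell morphology. Measured on confluent human embryonic lung (HEL) fibroblast cultures exposed to a range of compound concentrations.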

[22] = test system: Influenza A virus; test: Antiviral activity against Influenza A virus (A/Ned/378/05(H1N1)) infected in dog MDCK cells assessed as reduction in virus-induced cytopathogenicity incubated for 7 days by microscopic analysis; format: functional, organism-based
[23] = test system: Influenza A virus H3N2; test: Antiviral activity against Influenza A virus (A/HK/7/87(H3N2)) infected in dog MDCK cells assessed as reduction in virus-induced cytopathogenicity incubated for 7 days by microscopic analysis; format: functional, organism-based; conditions: A/Hong Kong/7/1987(H3N2)
[24] = test system: Influenza B virus; test: Antiviral activity against Influenza B virus (B/Ned/537/05) infected in dog MDCK cells assessed as reduction in virus-induced cytopathogenicity incubated for 7 days by microscopic analysis; format: functional, organism-based
[25] = test system: Influenza A virus; test: Antiviral activity against Influenza A virus (A/Ned/378/05(H1N1)) infected in dog MDCK cells assessed as reduction in virus-induced cytopathogenicity incubated for 7 days by MTS assay; format: functional, organism-based
[26] = test system: Influenza A virus H3N2; test: Antiviral activity against Influenza A virus (A/HK/7/87(H3N2)) infected in dog MDCK cells assessed as reduction in virus-induced cytopathogenicity incubated for 7 days by MTS assay; format: functional, organism-based; conditions: A/Hong Kong/7/1987(H3N2)
[27] = test system: Influenza B virus; test: Antiviral activity against Influenza B virus (B/Ned/537/05) infected in dog MDCK cells assessed as reduction in virus-induced cytopathogenicity incubated for 7 days by MTS assay; format: functional, organism-based
[28] = test system: Human alphaherpesvirus 1; test: Antiviral activity against Herpes simplex virus 1 KOS infected in human HELF cells assessed as reduction in virus-induced cytopathogenicity incubated for 7 days by microscopic analysis; format: functional, organism-based; conditions: strain KOS
[29] = test system: Human alphaherpesvirus 2; test: Antiviral activity against Herpes simplex virus 2 G infected in human HELF cells assessed as reduction in virus-induced cytopathogenicity incubated for 7 days by microscopic analysis; format: functional, organism-based
[30] = test system: Human alphaherpesvirus 1; test: Antiviral activity against Herpes simplex virus 1 TK-KOS-ACV infected in human HELF cells assessed as reduction in virus-induced cytopathogenicity incubated for 7 days by microscopic analysis; format: functional, organism-based
[31] = test system: Human adenovirus 2; test: Antiviral activity against Human adenovirus 2 infected in human HELF cells assessed as reduction in virus-induced cytopathogenicity incubated for 7 days by microscopic analysis; format: functional, organism-based
[32] = test system: Human coronavirus 229E; test: Antiviral activity against Human coronavirus 229E infected in human HELF cells assessed as reduction in virus-induced cytopathogenicity incubated for 7 days by microscopic analysis; format: functional, organism-based
[33] = test system: Coxsackievirus B4; test: Antiviral activity against Human coxsackievirus B4 infected in vero cells assessed as reduction in virus-induced cytopathogenicity incubated for 7 days by microscopic analysis; format: functional, organism-based
[34] = test system: Reovirus sp.; test: Antiviral activity against Reovirus infected in vero cells assessed as reduction in virus-induced cytopathogenicity incubated for 7 days by microscopic analysis; format: functional, organism-based
[35] = test system: Sindbis virus; test: Antiviral activity against Sindbis virus infected in vero cells assessed as reduction in virus-induced cytopathogenicity incubated for 7 days by microscopic analysis; format: functional, organism-based

In the case of CCCCCCCCCCc1cn(C[C@H](O)[C@H]2OC(=O)C(OCc3ccccc3)=C2OCc2ccccc2)nn1, the IC50 [1] is reported as 6.75 µM, the IC50 [2] is reported as 40.3 µM and the IC50 [3] is reported as 28.8 µM. For the same molecule, the IC50 [4] was 22.9 µM, the IC50 [5] was 12.2 µM and the IC50 [6] was 0.08 µM. It also gave an IC50 [7] of 45.1 µM, an IC50 [8] greater than 100 µM and an Activity [9] of 0%. It also gave an Activity [10] of 1.68%, an Activity [11] of 11.36% and an Activity [12] of 13.4%. The Activity [13] was 35.3%, the Activity [14] was 8.76% and the Activity [15] was “Active”. The Activity [16] was “Active”, the EC50 [17] was greater than 4 µM and the EC50 [18] was greater than 4 µM. The EC50 [19] was 10.7 µM, the EC50 [20] was 7.76 µM and the MCC at 72 h [21] was 20 µM. The Activity [22] was “inactive”, the Activity [23] was “inactive” and the Activity [24] was “inactive”. The Activity [25] was “inactive”, the Activity [26] was “inactive” and the Activity [27] was “inactive”. The Activity [28] was “inactive”, the Activity [29] was “inactive” and the Activity [30] was “inactive”. The Activity [31] was “inactive”, the Activity [32] was “inactive” and the Activity [33] was “inactive”. For the same molecule, the Activity [34] was “inactive” and the Activity [35] was “inactive”.
